Laboratory results as given in ChEMBL document CHEMBL2169847, “New tricks for an old natural product: discovery of highly potent evodiamine derivatives as novel antitumor agents by systemic structure-activity relationship analysis and biological evaluations” (J Med Chem, 2012).
Activity calls are given as the source filed them. The rule behind the calls is not given here.

Columns and labels:
[1] = Toxicity in mouse; format: organism-based; details: in vivo
[2] = tested on: Nucleic Acid; assay: Induction of DNA intercalation in Escherichia coli pBR322 DNA assessed as induction of supercoiled DNA at 1 ug/ml incubated for 15 mins by electrophoresis based Top1 unwinding assay; format: nucleic-acid assay
How it was run: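 pBR322 plasmid (0.25 μg) preincubated with 100 μM compound or 1 μg/mL ethidium bromide, 37 °C, 15 min, in Top1 buffer (35 mM Tris-HCl pH 8.0, 72 mM KCl, 5 mM MgCl2, 5 mM DTT, 5 mM spermidine, 0.1% BSA). 5 U Top1 then added for 60 min at 37 °C. Stopped with SDS and proteinase K (50 °C, 20 min), phenol/chloroform extracted, agarose gel.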

[3] = target: T1, DNA topoisomerase 1 (Homo sapiens) (UniProt P11387); assay: Inhibition of Top1 assessed as suppression of supercoiled pBR322 DNA relaxation measuring appearance of short DNA fragments at 100 uM incubated for 15 mins by electrophoresis method
T1 sequence (whole entry): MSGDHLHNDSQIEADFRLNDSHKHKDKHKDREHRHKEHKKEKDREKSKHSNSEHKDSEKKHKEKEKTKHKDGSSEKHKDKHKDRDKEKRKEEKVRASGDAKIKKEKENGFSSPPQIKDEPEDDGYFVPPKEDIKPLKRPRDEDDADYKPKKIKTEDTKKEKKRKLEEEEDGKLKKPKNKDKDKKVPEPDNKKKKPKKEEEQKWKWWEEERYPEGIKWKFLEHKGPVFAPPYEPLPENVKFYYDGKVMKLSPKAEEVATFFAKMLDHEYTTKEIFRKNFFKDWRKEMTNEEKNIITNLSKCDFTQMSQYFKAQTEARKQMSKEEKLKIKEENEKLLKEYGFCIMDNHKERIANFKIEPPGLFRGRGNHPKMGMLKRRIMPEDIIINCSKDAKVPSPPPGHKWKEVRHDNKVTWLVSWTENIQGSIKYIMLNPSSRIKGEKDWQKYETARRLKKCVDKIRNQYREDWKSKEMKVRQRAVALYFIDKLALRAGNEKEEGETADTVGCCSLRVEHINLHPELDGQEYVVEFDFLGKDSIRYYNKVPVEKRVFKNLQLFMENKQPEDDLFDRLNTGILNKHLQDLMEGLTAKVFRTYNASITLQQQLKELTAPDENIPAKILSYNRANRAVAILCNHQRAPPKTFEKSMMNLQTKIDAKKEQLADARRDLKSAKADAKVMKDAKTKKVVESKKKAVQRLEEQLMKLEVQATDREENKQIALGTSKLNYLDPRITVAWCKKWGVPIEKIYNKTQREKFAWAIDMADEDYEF

[4] = tested on: A549; assay: Induction of apoptosis in human A549 cells at 5 uM incubated for 48 hrs by flow cytometry (reference value: 0.43%); format: functional
[5] = tested on: A549; assay: Induction of apoptosis in human A549 cells assessed as change in cell morphology at 5 uM incubated for 48 hrs by immunostaining based light microscopy; format: functional
How it was run: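 A549 cells exposed to 5 μM compound, or DMSO, for 48 h. Morphology judged under a light microscope.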

[6] = tested on: MDA-MB-435; assay: Cytotoxicity against human MDA-MB-435 cells incubated for 72 hrs by MTT assay; format: functional; details: MDA-MB-435, 72 h
How it was run: (§1)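 MTT assay. Cells seeded at 5 × 10³/well and grown 24 h at 37 °C, 5% CO₂. Compounds added at several concentrations in triplicate wells, with 0.1% DMSO control, for 72 h. MTT then added for 4 h, formazan dissolved in DMSO, and absorbance read at 570 nm. GI₅₀ by Logit method; three experiments.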

[7] = tested on: HCT-116; assay: Cytotoxicity against human HCT116 cells incubated for 72 hrs by MTT assay; format: functional; details: HCT-116, 72 h; how it was run: as §1
[8] = tested on: A549; assay: Cytotoxicity against human A549 cells incubated for 72 hrs by MTT assay; format: functional; details: A549, 72 h; how it was run: as §1
[9] = tested on: Mus musculus; assay: Toxicity in BALB/C nude mouse xenografted with human HCT116 cells assessed as reduction in body weight at 2 mg/kg, ip administered as a single dose on 17th day and measured on 30 to 33 days post implantation; format: organism-based, HCT-116; set-up: dose 2 mg/kg, route intraperitoneal; details: in vivo
How it was run: (§2)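 Cells implanted subcutaneously in right axilla of nude mice; dosing began at tumor volume about 100−300 mm³ (day 17). Randomized, six mice per treatment group and eight controls; ip injection. Tumor volume by caliper, TV = 1/2 × a × b², with body weight every 4 days. Mice sacrificed day 30−33 and tumors removed. Mean SEM, Student's t test versus control.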

[10] = tested on: HCT-116; assay: Antitumor activity against human HCT116 cells xenografted in BALB/C nude mouse assessed as tumor growth inhibition at 2 mg/kg, ip administered as a single dose on 17th day and measured on 30 to 33 days post implantation; format: functional, organism-based; set-up: dose 2 mg/kg; how it was run: as §2
[11] = tested on: Nucleic Acid; assay: Binding affinity at calf thymus DNA minor groove assessed as displacement of Hoechst 33258 dye incubated for 20 mins by microplate reader based assay; format: nucleic-acid assay; details: Bos taurus
[12] = target: T1, DNA topoisomerase 1 (Homo sapiens); assay: Inhibition of Top1 assessed as stabilization of Top1-pUC19 DNA cleavage complex measuring increase of nicked DNA at 100 uM incubated for 15 mins by electrophoresis method
[13] = target: DNA topoisomerase 2-alpha (Homo sapiens) (UniProt P11388); assay: Inhibition of human Top2alpha assessed as stabilization of Top2-pBr322 DNA cleavage complex measuring linear DNA formation at 100 uM incubated for 20 mins by electrophoresis method
How it was run: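 Top2α drug screening kit with 8 units hTop2α and pBR322 plasmid. After reaction, proteinase K (200 μg/mL final) 20 min at 50 °C. Electrophoresis in TAE with 0.5 μg/mL ethidium bromide to resolve nicked, linear, relaxed and supercoiled forms.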

[14] = tested on: Nucleic Acid; assay: Induction of DNA intercalation in Escherichia coli pBR322 DNA assessed as induction of supercoiled DNA at 100 uM incubated for 15 mins by electrophoresis based Top1 unwinding assay; format: nucleic-acid assay
[15] = tested on: Nucleic Acid; assay: Binding affinity at calf thymus DNA at 50 uM after 20 mins by UV/vis absorbance titration based assay; format: nucleic-acid assay; details: Bos taurus
How it was run: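 ct-DNA in DPBS pH 7.4, concentration set by A260 (13200 M⁻¹/cm per bp). Compounds at 50 μM in DPBS with 1% DMSO, with or without ct-DNA 0−100 μM. After 20 min equilibration at room temperature, absorption spectra recorded over 220−400 nm in a microplate reader. Hypochromic or bathochromic shifts taken as the sign of binding.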

[16] = target: T1, DNA topoisomerase 1 (Homo sapiens); assay: Inhibition of Top1 assessed as suppression of supercoiled pBR322 DNA relaxation measuring appearance of short DNA fragments at 50 uM incubated for 15 mins by electrophoresis method
[17] = tested on: Mus musculus; assay: Toxicity in BALB/C nude mouse xenografted with human A549 cells assessed as reduction in body weight at 1 mg/kg, ip for 13 days measured on 30 to 33 days post implantation; format: organism-based; set-up: dose 1 mg/kg, route intraperitoneal; details: in vivo; how it was run: as §2
[18] = tested on: A549; assay: Antitumor activity against human A549 cells xenografted in BALB/C nude mouse assessed as tumor growth inhibition at 1 mg/kg, ip for 13 days measured on 30 to 33 days post implantation; format: functional, organism-based; set-up: dose 1 mg/kg; how it was run: as §2
[19] = target: DNA topoisomerase 2-alpha (Homo sapiens) (UniProt P11388); assay: Inhibition of human Top2alpha assessed as suppression of supercoiled pBR322 DNA relaxation at 50 uM incubated for 30 mins by electrophoresis method
[20] = target: DNA topoisomerase 2-alpha (Homo sapiens) (UniProt P11388); assay: Inhibition of human Top2alpha assessed as suppression of supercoiled pBR322 DNA relaxation at 50 uM incubated for 30 mins in presence of excess ATP level by electrophoresis method
[21] = tested on: SAOS-2; assay: Cytotoxicity against human Saos2 cells incubated for 72 hrs by MTT assay; format: functional; details: SAOS-2, 72 h; how it was run: as §1
[22] = tested on: HL-60; assay: Cytotoxicity against human HL60 cells incubated for 72 hrs by MTT assay; format: functional; details: HL-60, 72 h; how it was run: as §1
[23] = tested on: PC-3; assay: Cytotoxicity against human PC3 cells incubated for 72 hrs by MTT assay; format: functional; details: PC-3, 72 h; how it was run: as §1
[24] = tested on: HepG2; assay: Cytotoxicity against human HepG2 cells incubated for 72 hrs by MTT assay; format: functional; details: HepG2, 72 h; how it was run: as §1
[25] = tested on: U2OS; assay: Cytotoxicity against human U2OS cells incubated for 72 hrs by MTT assay; format: functional; how it was run: as §1
[26] = tested on: PANC-1; assay: Cytotoxicity against human PANC1 cells incubated for 72 hrs by MTT assay; format: functional; details: PANC-1, 72 h; how it was run: as §1
[27] = target: T1, DNA topoisomerase 1 (Homo sapiens); assay: Inhibition of Top1 assessed as suppression of supercoiled pBR322 DNA relaxation measuring appearance of short DNA fragments at 500 uM incubated for 15 mins by electrophoresis method
[28] = tested on: CNE; assay: Cytotoxicity against human CNE cells incubated for 72 hrs by MTT assay; format: functional; how it was run: as §1
[29] = Cytotoxicity against human KYSE-150 cells incubated for 72 hrs by MTT assay; format: functional; details: KYSE-150, 72 h; how it was run: as §1
[30] = tested on: ZR-75-30; assay: Cytotoxicity against human ZR75-30 cells incubated for 72 hrs by MTT assay; format: functional; details: ZR-75-30, 72 h; how it was run: as §1

Chain of DNA topoisomerase 2-alpha (Homo sapiens) (P11388 whole entry): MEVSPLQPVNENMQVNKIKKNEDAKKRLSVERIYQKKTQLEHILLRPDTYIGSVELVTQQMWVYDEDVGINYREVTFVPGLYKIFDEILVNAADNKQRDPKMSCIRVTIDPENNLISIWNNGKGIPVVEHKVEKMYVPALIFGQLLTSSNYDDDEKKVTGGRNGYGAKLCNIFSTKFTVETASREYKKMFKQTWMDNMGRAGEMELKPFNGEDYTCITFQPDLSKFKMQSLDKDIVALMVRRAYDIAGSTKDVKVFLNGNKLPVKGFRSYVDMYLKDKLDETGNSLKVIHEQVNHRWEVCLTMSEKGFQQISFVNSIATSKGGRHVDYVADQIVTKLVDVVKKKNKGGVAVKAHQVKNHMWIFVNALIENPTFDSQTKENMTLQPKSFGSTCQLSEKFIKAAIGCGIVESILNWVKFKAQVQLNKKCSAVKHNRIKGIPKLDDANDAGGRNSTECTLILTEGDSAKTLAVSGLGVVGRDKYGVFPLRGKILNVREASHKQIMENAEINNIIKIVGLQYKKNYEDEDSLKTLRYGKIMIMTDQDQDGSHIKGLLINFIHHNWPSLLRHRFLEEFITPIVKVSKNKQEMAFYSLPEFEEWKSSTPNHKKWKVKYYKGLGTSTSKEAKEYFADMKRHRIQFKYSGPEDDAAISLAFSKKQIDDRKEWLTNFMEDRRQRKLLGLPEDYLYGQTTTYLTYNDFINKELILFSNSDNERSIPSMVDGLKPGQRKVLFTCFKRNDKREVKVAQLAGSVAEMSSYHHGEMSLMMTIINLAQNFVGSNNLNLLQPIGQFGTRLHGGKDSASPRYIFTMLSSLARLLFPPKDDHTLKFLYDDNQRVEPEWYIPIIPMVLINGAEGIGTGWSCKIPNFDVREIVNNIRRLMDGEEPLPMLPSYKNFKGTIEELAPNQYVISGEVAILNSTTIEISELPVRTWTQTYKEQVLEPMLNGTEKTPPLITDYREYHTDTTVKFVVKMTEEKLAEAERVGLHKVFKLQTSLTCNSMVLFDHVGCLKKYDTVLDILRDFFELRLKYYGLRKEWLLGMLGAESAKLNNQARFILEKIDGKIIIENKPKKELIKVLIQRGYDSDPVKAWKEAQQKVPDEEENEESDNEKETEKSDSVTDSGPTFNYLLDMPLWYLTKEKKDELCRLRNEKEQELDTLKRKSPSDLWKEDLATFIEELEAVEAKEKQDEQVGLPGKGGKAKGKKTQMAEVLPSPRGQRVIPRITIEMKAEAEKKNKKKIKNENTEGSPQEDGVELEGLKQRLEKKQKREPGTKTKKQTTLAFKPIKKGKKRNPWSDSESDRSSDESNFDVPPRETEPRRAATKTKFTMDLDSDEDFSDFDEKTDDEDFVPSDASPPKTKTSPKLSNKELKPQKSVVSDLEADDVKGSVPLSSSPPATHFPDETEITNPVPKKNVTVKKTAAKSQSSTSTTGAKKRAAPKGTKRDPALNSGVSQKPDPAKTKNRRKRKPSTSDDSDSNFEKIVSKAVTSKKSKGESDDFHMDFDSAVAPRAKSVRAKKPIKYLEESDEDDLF

CN1c2ccccc2C(=O)N2CCc3c([nH]c4ccccc34)[C@H]21 [EVODIAMINE]
LD50 [1]: 77.8 mg/kg

CC[n+]1c(-c2ccccc2)c2cc(N)ccc2c2ccc(N)cc21
Activity [2]: Active

CN1c2ccc(N)cc2C(=O)N2CCc3c([nH]c4ccc(O)cc34)C21 (stereo unspecified)
inhibition [3]: Active
Activity [4]: 14.48%
Activity [5]: Active
GI50 [6]: 0.007 µM
GI50 [7]: 0.007 µM
GI50 [8]: 4 µM
Activity [9]: Non-toxic
TGI [10]: Active
Activity [11]: inactive
inhibition [12]: Active
inhibition [13]: inactive
Activity [14]: inactive
Activity [15]: inactive
inhibition [16]: Active

CN1c2ccccc2C(=O)N2CCc3c([nH]c4ccc(O)cc34)C21 (stereo unspecified)
inhibition [3]: Active
Activity [4]: 13.07%
Activity [5]: Active
GI50 [6]: < 0.003 µM
GI50 [7]: < 0.003 µM
GI50 [8]: < 0.003 µM
Activity [9]: Non-toxic
TGI [10]: Active
Activity [17]: Non-toxic
TGI [18]: Active
Activity [11]: inactive
inhibition [12]: Active
inhibition [13]: inactive
Activity [14]: inactive
Activity [15]: inactive
inhibition [19]: Active

CN1c2ccc(F)cc2C(=O)N2CCc3c([nH]c4ccccc34)C21 (stereo unspecified)
inhibition [20]: inactive
inhibition [3]: Active
GI50 [21]: 205 µM
GI50 [22]: < 0.003 µM
GI50 [23]: 34.2 µM
GI50 [24]: 188 µM
GI50 [25]: 129 µM
GI50 [26]: 1.7 µM
GI50 [6]: < 0.003 µM
GI50 [7]: < 0.003 µM
GI50 [8]: < 0.003 µM
Activity [17]: Non-toxic
TGI [18]: Active
inhibition [19]: Active

CN1c2ccccc2C(=O)N2CCc3c([nH]c4ccccc34)[C@@H]21 [EVODIAMINE]
inhibition [3]: inactive
GI50 [6]: 20.2 µM
GI50 [7]: 100 µM
GI50 [8]: 100 µM
inhibition [27]: Active

CN1c2ccc(F)cc2C(=O)N2CCc3c([nH]c4ccc(O)cc34)[C@@H]21
GI50 [28]: 5.88 µM
GI50 [29]: 1.23 µM
GI50 [30]: 1.75 µM
GI50 [7]: 0.011 µM
GI50 [8]: 0.0046 µM

CN1c2ccc(F)cc2C(=O)N2CCc3c([nH]c4ccc(O)cc34)[C@H]21
GI50 [28]: 8.11 µM
GI50 [29]: 0.003 µM
GI50 [30]: 0.003 µM
GI50 [7]: 0.0036 µM
GI50 [8]: 0.0037 µM
